Results published in ChEMBL document CHEMBL1122206, “Use of adenine nucleotide derivatives to assess the potential of exo-active-site-directed reagents as species- or isozyme-specific enzyme inactivators. 5. Interactions of adenosine 5'-triphosphate derivatives with rat pyruvate kinases, Escherichia coli thymidine kinase, and yeast and rat …” (1982).
“And” between values parts separate entries of the source, which are not always exact repeats. Equal values may be shown once.

What was measured:
[1] = Substrate concentration for half maximal velocity was reported for rat hexokinase I
Summary of the method: (§1)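 Coupled glucose-6-phosphate dehydrogenase/NADP assay: A340 rate at 22 °C in 0.05 M Tris-HCl pH 7.6 with 6.6 mM MgCl2, 10 mM α-D-glucose and 0.93 mM NADP, nucleotide varied. KM was taken from linear double-reciprocal plots. Rat HK I and III came from electrofocused, dialysed liver extract, HK II from dialysed muscle extract, and yeast HK was isoelectric-focused.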

[2] = Substrate concentration for half maximal velocity was reported for rat hexokinase II; summary of the method: as §1
[3] = Substrate concentration for half maximal velocity was reported for rat hexokinase III; summary of the method: as §1
[4] = Substrate concentration for half maximal velocity was reported for yeast hexokinase; summary of the method: as §1
[5] = Compound was tested for substrate constants with yeast hexokinase. Maximal velocity Vmax was reported
Summary of the method: (§2)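 Hexokinase KM and Vmax taken from linear double-reciprocal plots of initial velocity vs. nucleotide level. Assays at 22 °C, coupled to glucose-6-phosphate dehydrogenase (A340), in 0.05 M Tris-HCl pH 7.6 with 6.6 mM MgCl2, 10 mM glucose and 0.93 mM NADP. Yeast HK was isoelectric-focused. Rat HK I and III came from liver, HK II from muscle (male Sprague-Dawley).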

[6] = Compound was tested for substrate constants with rat hexokinase. Maximal velocity Vmax was reported; summary of the method: as §2

`CN(CCCN(C)C(=O)CCCCNc1ncnc2c1ncn2[C@@H]1O[C@H](COP(=O)(O)OP(=O)(O)OP(=O)(O)O)[C@@H](O)[C@H]1O)C(=O)CCCCNC(=O)OCc1ccccc1` showed a Km [1] of 180 µM, a Km [2] of 270 µM and a Km [3] of 100 µM. For the same compound, the Km [4] was 320 µM, the Vmax [5] was 75% and the Vmax [6] was 45% and 35% and 23%.
